In ChEMBL document CHEMBL2434825, “2-Heteroarylimino-5-arylidene-4-thiazolidinones as a new class of non-nucleoside inhibitors of HCV NS5B polymerase” (Eur J Med Chem, 2013):
Calls of active or inactive are those of the source. The rule behind the calls is not given here.

Tests used:
[1] = Inhibition of HCV NS5B RdRp activity; design: species or system Hepacivirus hominis
Outline: (§1)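 NS5BCΔ21 (300 ng) was incubated 1 h at 30 °C with 0.25 μM polyrA/U12, 25 μM UTP plus [α-32P]UTP and 1.0 mM MnCl2 in 20 mM Tris-HCl pH 7.0 with NaCl, Na glutamate, DTT, BSA, Tween-20, glycerol and RNase inhibitor. Reactions were stopped with cold 5% TCA/pyrophosphate, captured on GF-B filters and scintillation-counted versus a background-subtracted DMSO control. Screening used 100 μM; IC50 came from 8–12-point curves, duplicate, two experiments.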

Hepatitis C virus [2] = assay: Antiviral activity against Hepatitis C virus subtype 2a infected in human Huh7.5 cells assessed as inhibition of viral RNA replication at 100 uM after 42 hrs by […] assay relative to control; assay type: functional, Hepacivirus hominis; details: genotype 2a; for inhibition at 100 µM: Huh-7, 42 h; for inhibition: Hepacivirus hominis, Huh-7
Outline: (§2)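 Replicon reporter cells (Huh7/Rep-Feo1b for 1b; Huh7.5-FGR-JC1-Rluc2A for 2a) kept in DMEM, 10% FCS, 0.5 mg/mL G418, 37 °C, 5% CO2. Seeded 1 × 10^4 cells/well, treated 8 h later with 100 μM compound or DMSO for 42 h. Luciferase signal read as percent of DMSO controls. Viability by MTS assay in parental Huh7.5 cells. Average of two independent experiments in duplicate.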

[3] = Cytotoxicity against human Huh7.5 cells assessed as cell viability at 100 uM after 42 hrs by MTS assay; assay type: cell-based, Huh-7; details: read-out: Activity
Hepatitis C virus [4] = assay: Antiviral activity against Hepatitis C virus subtype 1b infected in human HuH7 cells assessed as inhibition of viral RNA replication at 100 uM after 42 hrs by […] assay relative to control; assay type: functional, Hepacivirus hominis; details: genotype 1b; for inhibition at 100 µM: Huh-7, 42 h; for inhibition: Hepacivirus hominis, Huh-7; outline: as §2
[5] = Inhibition of HCV NS5B RdRp activity transfected in BHK cells at 100 uM after 42 hrs by dual-glo luciferase reporter gene assay relative to control; assay type: cell-based; details: Hepacivirus hominis
Outline: (§3)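 BHK cells stably carrying NS5B plus bicistronic (+)FLuc-(−)UTR-RLuc reporter, grown in DMEM, 10% FBS, 1 mg/mL G418, blasticidin. Seeded 1 × 10^4 cells/well, given 100 μM compound 8 h later, lysed 42 h post-treatment, dual luciferase read. Viability taken as firefly luciferase relative to DMSO controls. NS5B activity taken as percent reduction in RLuc/FLuc ratio versus DMSO. Two independent experiments in duplicate.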

[6] = Inhibition of HCV NS5BCdelta21 RdRp activity after 1 hr by liquid scintillation counting analysis in presence of [alpha-32P]UTP; design: species or system Hepacivirus hominis; outline: as §1
Hepacivirus hominis = assay: Inhibition of HCV NS5BCdelta21 RdRp activity at 100 uM after 1 hr by liquid scintillation counting analysis in presence of [alpha-32P]UTP relative to control
Outline: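 Template 0.25 μM polyrA/U12, with 25 μM UTP plus [α-32P]UTP. Inhibitor at 100 μM, 1 h, 30 °C. Stopped with cold 5% TCA/0.5 mM pyrophosphate, product filter-captured and counted by scintillation. Background-subtracted, relative to DMSO (100%). At least two independent experiments in duplicate.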

[7] = Cytotoxicity against BHK cells transfected with HCV NS5B RdRp assessed as cell viability at 100 uM after 42 hrs by luciferase reporter gene assay; assay type: cell-based, Mesocricetus auratus; details: hamster, read-out: Activity; outline: as §3
[8] = Selectivity ratio for Hepatitis C virus subtype 2a infected in human Huh7.5 cells over Hepatitis C virus subtype 1b infected in human HuH7 cells; assay type: functional, Huh-7
[9] = Inhibition of 6xHis-tagged HCV NS5B RdRp activity; design: species or system Hepacivirus hominis; outline: as §1

IC50 [1]	IC50 [9]	Structure (SMILES)	inhibition at 100 µM (Hepatitis C virus [2])	viability at 42 h, 100 µM [3]	inhibition at 100 µM (Hepatitis C virus [4])	inhibition [5]	IC50 [6]	inhibition (Hepacivirus hominis)	viability at 42 h, 100 µM [7]	inhibition (Hepatitis C virus [2])	inhibition (Hepatitis C virus [4])	Selectivity ratio [8]
48 µM	–	O=C(NN1C(=O)CSC1c1ccccc1F)c1cc(-c2ccc(F)cc2F)ccc1O (stereo not drawn)	–	–	–	–	–	–	–	–	–	–
–	–	O=C1N/C(=N\c2nnc(-c3ccc(F)cc3)s2)S/C1=C\c1ccccc1Cl	95.3%	15.6%	98%	61%	64.9 µM	53.9%	11.4%	–	–	–
–	–	O=C1N/C(=N\c2nnc(-c3ccc(F)cc3)s2)S/C1=C\c1c(Cl)cccc1Cl	98.9%	73.2%	98.8%	13.6%	19.8 µM	74.1%	72.2%	–	–	–
–	–	O=C1N/C(=N\c2nnc(-c3ccc(Cl)cc3)s2)S/C1=C\c1ccccc1Cl	–	0%	–	inactive	33.8 µM	73.6%	0%	inactive	inactive	–
–	–	COc1cccc(OC)c1/C=C1\S/C(=N/c2nnc(-c3ccc(F)cc3)s2)NC1=O	93.2%	63%	87.7%	inactive	–	19.7%	73.7%	–	–	–
–	–	O=C1N/C(=N\c2nnc(-c3ccc(Cl)cc3)s2)S/C1=C\c1c(F)cccc1Cl	–	0%	–	inactive	45.3 µM	60.3%	0%	inactive	inactive	–
–	–	Nc1nnc(-c2ccc(Cl)cc2)s1	72.8%	32.4%	37.4%	inactive	–	16.8%	28.6%	–	–	1.6
–	–	O=C1N/C(=N\c2nnc(-c3ccc(Cl)cc3)s2)S/C1=C\c1cccc(F)c1	95.6%	60.3%	92.8%	63.1%	48.2 µM	65.5%	58.1%	–	–	–
–	–	O=C(CCl)Nc1nnc(-c2ccc(Cl)cc2)s1	–	81.9%	–	–	–	20%	98.9%	–	–	–
–	–	O=C1N/C(=N\c2nnc(-c3ccc(F)cc3)s2)S/C1=C\c1ccccc1F	96.1%	59.9%	97.4%	11%	51.1 µM	62.4%	55.7%	–	–	–
–	–	O=C(CCl)Nc1nnc(-c2ccc(F)cc2)s1	–	84.8%	–	–	–	16%	98.3%	–	–	–
–	–	O=C1N/C(=N\c2nnc(-c3ccc(Cl)cc3)s2)S/C1=C\c1ccc(Cl)cc1Cl	–	0%	–	inactive	–	25.7%	0%	inactive	inactive	–
–	–	O=C1N/C(=N\c2nnc(-c3ccc(F)cc3)s2)S/C1=C\c1cccc(F)c1	98%	59.7%	95.5%	85.9%	34.6 µM	72%	55.1%	–	–	–
–	–	O=C1N/C(=N\c2nnc(-c3ccc(F)cc3)s2)S/C1=C\c1c(F)cccc1Cl	98.5%	74.6%	99.4%	–	–	28.1%	89.8%	–	–	–
–	–	O=C1N/C(=N\c2nnc(-c3ccc(Cl)cc3)s2)S/C1=C\c1ccc([N+](=O)[O-])cc1	–	–	–	–	–	33%	–	–	–	–
–	–	O=C1N/C(=N\c2nnc(-c3ccc(Cl)cc3)s2)S/C1=C\c1ccc(F)cc1	94.9%	64.2%	82.2%	inactive	–	25%	73.1%	–	–	–
–	–	O=C1N/C(=N\c2nnc(-c3ccc(Cl)cc3)s2)S/C1=C\c1c(Cl)cccc1Cl	98.1%	76%	98.5%	–	5.6 µM	82%	94.9%	–	–	–
–	–	O=C1N/C(=N\c2nnc(-c3ccc(F)cc3)s2)S/C1=C\c1ccc(Cl)cc1Cl	54.7%	4.2%	29.4%	inactive	–	11.5%	0%	–	–	1.6
–	–	COc1cccc(OC)c1/C=C1\S/C(=N/c2nnc(-c3ccc(Cl)cc3)s2)NC1=O	98.9%	80.4%	97.7%	–	–	24.1%	87.4%	–	–	–
–	–	Nc1nnc(-c2ccc(F)cc2)s1	52.4%	18.6%	46.8%	9.4%	–	15.4%	–	–	–	–
–	–	O=C1CS/C(=N/c2nnc(-c3ccc(Cl)cc3)s2)N1	89.8%	13.3%	54.1%	65.7%	42.5 µM	74.4%	15.2%	–	–	1.6
–	–	O=C1CS/C(=N/c2nnc(-c3ccc(F)cc3)s2)N1	72.8%	14%	70%	57.9%	38.6 µM	76.1%	–	–	–	–
–	–	O=C1N/C(=N\c2nnc(-c3ccc(F)cc3)s2)S/C1=C\c1ccc([N+](=O)[O-])cc1	50.4%	13.9%	51.2%	7%	–	24.1%	14.6%	–	–	–
–	0.44 µM	O=C1/C(=C/c2ccc(Br)cc2)SC(=S)N1NS(=O)(=O)c1ccccc1	–	–	–	–	–	–	–	–	–	–
–	–	O=C1N/C(=N\c2nnc(-c3ccc(Cl)cc3)s2)S/C1=C\c1ccccc1F	98.5%	13.1%	96.4%	65.6%	56.2 µM	56.2%	12.8%	–	–	–
